ChEMBL document CHEMBL3112415, “Novel hybrid selenosulfonamides as potent antileishmanial agents” (Eur J Med Chem, 2014)

Columns and labels:
[1] = test system: Leishmania infantum; assay: Leishmanicidal activity against axenic amastigote stage of Leishmania infantum after 24 hrs by propidium iodide staining-based flow cytometric analysis; type: functional, organism-based
In short: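 Axenic amastigotes maintained at pH 5.4, 37 °C in medium with citric acid, sodium bicarbonate, MES, hemin and gentamicin; miltefosine and edelfosine as standards; at least three independent experiments; IC50 values.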

[2] = test system: THP-1; assay: Cytotoxicity against human THP1 cells after 24 hrs by propidium iodide staining-based flow cytometric analysis; type: cell-based; conditions: THP-1, 24 h
In short: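 THP-1 cells grown in RPMI-1640 with 10% heat-inactivated FCS, 1 mM HEPES, 2 mM glutamine, 1 mM pyruvate, pH 7.2, 37 °C, 5% CO2; treated in log phase at 4 × 10⁵ cells/mL for 24 h at 37 °C, 5% CO2. Viability by flow cytometry with propidium iodide exclusion; IC50 reported.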

[3] = Selectivity index, ratio of IC50 for human THP1 cells to IC50 for axenic amastigote stage of Leishmania infantum; type: toxicity, cell-based, THP-1; conditions: read-out: Ratio IC50
In short: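 SI computed as THP-1 IC50 (24 h PI-exclusion flow cytometry) divided by IC50 against L. infantum amastigotes.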

[4] = test system: Leishmania infantum; assay: Leishmanicidal activity against amastigote stage of Leishmania infantum expressing GFP infected in human THP1 cells after 48 hrs by flow cytometric analysis; type: functional, organism-based; conditions: THP-1, 48 h
In short: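 THP-1 cells seeded at 120.000 cells/mL, differentiated to macrophages for 24 h with 10 ng/mL PMA in RPMI-1640, then infected with 1.2 × 10⁶ eGFP-expressing amastigotes per well; free parasites removed after 4 h. After 48 h drug treatment, cells washed with PBS, detached with TrypLE, and infection rate read by flow cytometry.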

## O=S(=O)(Nc1ccc([Se][Se]c2ccc(NS(=O)(=O)c3ccccc3)cc2)cc1)c1ccccc1
[1]
  IC50: 1.64 µM
[2]
  IC50: 11.9 µM
[3]
  selectivity ratio: 7.3

## Cc1ccc(S(=O)(=O)Nc2ccc([Se][Se]c3ccc(NS(=O)(=O)c4ccc(C)cc4)cc3)cc2)cc1
[1]
  IC50: 1.4 µM
[4]
  IC50: 4.1 µM
[2]
  IC50: > 25 µM
[3]
  selectivity ratio: > 18

## COc1ccc(S(=O)(=O)Nc2ccc([Se][Se]c3ccc(NS(=O)(=O)c4ccc(OC)cc4)cc3)cc2)cc1
[1]
  IC50: 1.3 µM
[2]
  IC50: 18.1 µM
[3]
  selectivity ratio: 14

## N#Cc1ccc(S(=O)(=O)Nc2ccc([Se][Se]c3ccc(NS(=O)(=O)c4ccc(C#N)cc4)cc3)cc2)cc1
[1]
  IC50: 1.76 µM
[2]
  IC50: 3.6 µM
[3]
  selectivity ratio: 2

## O=[N+]([O-])c1ccc(S(=O)(=O)Nc2ccc([Se][Se]c3ccc(NS(=O)(=O)c4ccc([N+](=O)[O-])cc4)cc3)cc2)cc1
[1]
  IC50: 3.74 µM
[2]
  IC50: 17.1 µM
[3]
  selectivity ratio: 4.6

## O=S(=O)(Nc1ccc([Se][Se]c2ccc(NS(=O)(=O)c3ccc(C(F)(F)F)cc3)cc2)cc1)c1ccc(C(F)(F)F)cc1
[1]
  IC50: 2.01 µM
[2]
  IC50: 19.1 µM
[3]
  selectivity ratio: 9.5

## O=S(=O)(Nc1ccc([Se][Se]c2ccc(NS(=O)(=O)c3ccc(F)cc3)cc2)cc1)c1ccc(F)cc1
[1]
  IC50: 1.47 µM
[4]
  IC50: 2.8 µM
[2]
  IC50: > 25 µM
[3]
  selectivity ratio: > 17

## O=S(=O)(Nc1ccc([Se][Se]c2ccc(NS(=O)(=O)c3ccc(Cl)cc3)cc2)cc1)c1ccc(Cl)cc1
[1]
  IC50: 3.63 µM
[2]
  IC50: > 25 µM
[3]
  selectivity ratio: > 7

## O=S(=O)(Nc1ccc([Se][Se]c2ccc(NS(=O)(=O)c3ccc(Br)cc3)cc2)cc1)c1ccc(Br)cc1
[1]
  IC50: 2.8 µM
[2]
  IC50: 5.2 µM
[3]
  selectivity ratio: 2

## O=S(=O)(Nc1ccc([Se][Se]c2ccc(NS(=O)(=O)c3ccccc3F)cc2)cc1)c1ccccc1F
[1]
  IC50: 1.66 µM
[2]
  IC50: 17.8 µM
[3]
  selectivity ratio: 10.7

## O=S(=O)(Nc1ccc([Se][Se]c2ccc(NS(=O)(=O)c3ccccc3Cl)cc2)cc1)c1ccccc1Cl
[1]
  IC50: 1.17 µM
[2]
  IC50: 17.4 µM
[3]
  selectivity ratio: 15

## O=S(=O)(Nc1ccc([Se][Se]c2ccc(NS(=O)(=O)c3ccc(-c4ccccc4)cc3)cc2)cc1)c1ccc(-c2ccccc2)cc1
[1]
  IC50: 13.8 µM
[2]
  IC50: > 25 µM
[3]
  selectivity ratio: > 2

## O=S(=O)(Nc1ccc([Se][Se]c2ccc(NS(=O)(=O)c3ccc4ccccc4c3)cc2)cc1)c1ccc2ccccc2c1
[1]
  IC50: 5.65 µM
[2]
  IC50: > 25 µM
[3]
  selectivity ratio: > 4.4

## O=S(=O)(Nc1ccc([Se][Se]c2ccc(NS(=O)(=O)c3cccc4cccnc34)cc2)cc1)c1cccc2cccnc12
[1]
  IC50: 0.83 µM
[4]
  IC50: 6.2 µM
[2]
  IC50: > 25 µM
[3]
  selectivity ratio: > 30

## O=S(=O)(Nc1ccc([Se][Se]c2ccc(NS(=O)(=O)c3cccs3)cc2)cc1)c1cccs1
[1]
  IC50: 1.54 µM
[2]
  IC50: 8.6 µM
[3]
  selectivity ratio: 5.6

## Cn1ccnc1S(=O)(=O)Nc1ccc([Se][Se]c2ccc(NS(=O)(=O)c3nccn3C)cc2)cc1
[1]
  IC50: 1.05 µM
[2]
  IC50: 4.4 µM
[3]
  selectivity ratio: 4

## CCCCCCCCCCCCCCCCCCOCC(COP(=O)([O-])OCC[N+](C)(C)C)OC (stereo not given) [EDELFOSINE]
[4]
  IC50: 3.1 µM
[2]
  IC50: 4.9 µM
[3]
  selectivity ratio: 6

## CCCCCCCCCCCCCCCCOP(=O)([O-])OCC[N+](C)(C)C [MILTEFOSINE]
[3]
  selectivity ratio: 7
